Assay results reported in ChEMBL document CHEMBL1158765, “Cyclic peroxides derived from the marine sponge Plakortis simplex” (J Nat Prod, 2005).
In brackets after ≈: the same amount, converted by molar mass.

Key:
Assay type in all cases: functional, cell-based
[1] = Antitumor activity against human MEXF 642NL cells
How it was run: (§1)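 Human tumor cell lines derived from patient tumors grown subcutaneously in NMRI nu/nu mice, cultured as monolayers and exposed to test compounds. Surviving cells were stained with a fluorescent dye. Doubling times 24-35 h. IC50 taken from concentration-dependent T/C values. Where not reached within the test range, IC extrapolated by linear regression if within 3-fold of the highest concentration.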

[2] = Antitumor activity against human GXF251L cells; settings: GXF 251L; how it was run: as §1
[3] = Antitumor activity against human UXF 1138L cells; how it was run: as §1
[4] = Antitumor activity against human LXF 529L cells; how it was run: as §1
[5] = Antitumor activity against human RXF 486L cells; how it was run: as §1
[6] = Antitumor activity against human MAXF 401NL cells; how it was run: as §1

Structure (SMILES) | IC50 [1] [µg/mL] | IC50 [2] [µg/mL] | IC50 [3] [µg/mL] | IC50 [4] [µg/mL] | IC50 [5] [µg/mL] | IC50 [6] [µg/mL]
CCCCC[C@@]1(CC)C=C(CC)[C@@H](CC(=O)OC)OO1 (relative stereo) | > 10 | > 10 | > 10 | > 10 | > 10 | > 10
CCCCCC[C@@]1(CC)C=C(CC)[C@@H](CC(=O)OC)OO1 (relative stereo) | 7.2 (≈ 24.1 µM) | 8.3 (≈ 27.8 µM) | 14.4 (≈ 48.3 µM) | 7.7 (≈ 25.8 µM) | 14.1 (≈ 47.2 µM) | –
